M5 antag = human M5 muscarinic receptor antagonists, primary screen, CHO cells, Fluo-8 calcium fluorescence | Muscarinic acetylcholine receptor M5 (Homo sapiens), P08912 | CHO-hM5 cells, ACh EC80 | inhibition, % at 3 µM | 0.59% of 360,000 active;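 active = inhibition above a per-plate cutoff, the mean of that plate's test compounds plus 3 SD, cut at about 27% in these data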;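 note: 0% = acetylcholine EC80 with DMSO and 100% = DMSO without agonist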
Target sequence (P08912 whole entry, looked up): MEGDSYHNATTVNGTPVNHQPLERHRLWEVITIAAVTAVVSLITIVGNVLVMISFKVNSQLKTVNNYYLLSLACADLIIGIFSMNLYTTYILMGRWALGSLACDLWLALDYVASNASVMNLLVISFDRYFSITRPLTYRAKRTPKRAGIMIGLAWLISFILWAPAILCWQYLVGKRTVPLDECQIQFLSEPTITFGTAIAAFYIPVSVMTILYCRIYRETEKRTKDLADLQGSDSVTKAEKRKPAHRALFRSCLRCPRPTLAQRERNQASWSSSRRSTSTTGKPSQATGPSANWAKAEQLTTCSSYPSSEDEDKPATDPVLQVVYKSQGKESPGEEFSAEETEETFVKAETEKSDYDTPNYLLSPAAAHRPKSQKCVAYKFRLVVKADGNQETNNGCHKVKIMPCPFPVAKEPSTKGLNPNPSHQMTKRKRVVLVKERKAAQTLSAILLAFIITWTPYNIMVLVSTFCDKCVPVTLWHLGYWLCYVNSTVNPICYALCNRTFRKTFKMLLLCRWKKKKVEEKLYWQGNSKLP
CHRM5 PAM = human M5 muscarinic receptor positive allosteric modulators, primary screen, CHO-K1 cells, Fluo-8 calcium fluorescence. Muscarinic acetylcholine receptor M5 (Homo sapiens), P08912. activation, % at 3 µM. CHO-K1 hM5, ACh EC20 PAM; 0% = ACh EC20, 100% = ACh EC100. AID 624038, 2012. 0.3% of 360,000 active;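 active = activation above the run cutoff, the mean activation of all test compounds plus 3 SD, cut at about 18% in these data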
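Assay system: CHO-K1 hM5 cells / Incubation: Fluo-8 loading 80 min at 37 °C plus 30 min room temperature / Technique: Fluo-8 calcium dye fluorescence, kinetic read / Repeats: single replicate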
CHRM5 agonist = human M5 muscarinic receptor agonists, primary screen, CHO-K1 cells, Fluo-8 calcium fluorescence; Muscarinic acetylcholine receptor M5 (Homo sapiens), P08912; CHO-K1 hM5 cells; 0% DMSO wells, 100% maximal acetylcholine response; activation, % at 3 µM; 0.19% of 360,000 active; AID 624037, 2012;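 active = activation above the run's mean over test compounds plus 3 SD, cut at about 23% in these data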;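 note: signal is peak over basal fluorescence ratio across the kinetic read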
M4 antag = human M4 muscarinic receptor antagonists, primary screen, CHO cells, Fluo-8 calcium fluorescence. Muscarinic acetylcholine receptor M4 (Homo sapiens), P08173. CHO-hM4 cells, ACh EC80. inhibition, % at 3 µM. 0.73% of 360,000 active. AID 624125, 2012;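 active = inhibition above its plate's cutoff, the mean inhibition of sample wells plus 3 SD, cut at about 27% in these data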;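 note: 0% = acetylcholine EC80 with DMSO and 100% = DMSO without agonist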
CHRM4 PAM = human M4 muscarinic receptor positive allosteric modulators, primary screen, CHO-K1 cells, Fluo-8 calcium fluorescence; Muscarinic acetylcholine receptor M4 (Homo sapiens), P08173; CHO-K1 hM4/Gqi5, ACh EC20; 0% = ACh EC20, 100% = maximal ACh; activation, % at 3 µM; 0.4% of 360,000 active;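 active = activation above its plate's cutoff, the mean activation of sample wells plus 3 SD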
CHRM4 agonist = human M4 muscarinic receptor agonists, primary screen, CHO-K1 cells, Fluo-8 calcium fluorescence; 0.14% of 360,000 active; Muscarinic acetylcholine receptor M4 (Homo sapiens), P08173; AID 624127, 2012; activation, % at 3 µM; CHO-K1 hM4/Gqi5; vehicle 0%, full acetylcholine response 100%;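 active = activation above the run mean over all test wells plus 3 SD, cut at about 32% in these data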;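 note: peak over basal fluorescence ratio per well then scaled between controls; 0% = DMSO wells and 100% = acetylcholine at EC100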
Active calls of the source: *. Most compounds without a hit are left out; they make up all but 1.9% or so of the library.

SMILES | M5 antag | CHRM5 PAM | CHRM5 agonist | M4 antag | CHRM4 PAM | CHRM4 agonist
CCN(CC)CCN(C(=O)c1ccc2ccccc2c1)c1nc2ccc(F)cc2s1 | 1 | 1 | -6 | -7 | 18* | 1
O=C(NCc1ccccc1)C(=O)Nc1nc(C23CC4CC(CC(C4)C2)C3)cs1 | 2 | -4 | 0 | 26 | -8 | -1
Cc1ccc(C(=O)C2C(=O)c3ccccc3C2=O)cc1 | -2 | 5 | 1 | -10 | 6 | 1
C/C(CCc1ccco1)=N\NC(=O)CNc1c(Br)cc(Br)cc1Br | -5 | -5 | -1 | -6 | 7 | 1
Cc1ccc2c(C(=O)CN3CCCCC3)c(C)[nH]c2c1 | 2 | 2 | -5 | -11 | 8 | 1
CCOC(=O)N1CCN(c2ncc(C(F)(F)F)cc2Cl)CC1 | -8 | -4 | -5 | -6 | 23* | 1
Cn1nc(C#N)c(=O)[nH]c1=O | -157 | 63* | 24* | 2 | -1 | 0
Cc1ccc(C(=O)OCC(=O)Nc2ccc3c(c2)OCO3)o1 | -7 | 20* | -6 | -1 | 9 | 1
CCN(CC(=O)Nc1ccccc1C(F)(F)F)C(=O)CSCC(=O)Nc1cc(C)on1 | -7 | 7 | -2 | -8 | 23* | 0
CCC(=O)c1ccc2c(c1)N(CCCN(C)C)c1ccccc1S2 | 74* | -19 | -1 | 39* | -17 | 5
CC(C)N(C)C(=O)c1ccc(OC2CCN(CCc3ccccc3)CC2)cc1 | 3 | -4 | -18 | 6 | -30 | 2
c1ccc(CN2CCN(C(c3ccccc3)c3ccccc3)CC2)cc1 | 9 | -26 | -17 | 12 | -15 | -2
CCOc1ccccc1N(CC(=O)NCC1CCCO1)C(=O)CCC(=O)Nc1ccccn1 (stereo not drawn) | 42* | 1 | -2 | -1 | 12 | 1
CCCCCCSc1cccc(-c2nc3ccc(C)cn3c2NCc2ccccc2)c1 | 14 | -3 | -2 | 14 | -9 | 5
COc1ccc(S(=O)(=O)N2CCCCC2)cc1NC(=O)CN(C)C1CCCCC1 | 4 | 3 | -7 | -9 | 4 | 3
CC(C)Cc1ccc([C@H](C)C(=O)O)cc1 | -5 | 5 | 0 | -1 | -6 | 0
CCN(CC)CCn1c(C)nc2ccccc21 | 8 | 0 | -8 | -10 | -4 | 1
CCc1ccccc1N(CC)C(=O)c1cn(C)c(=O)c2cc(OC)c(OC)cc12 | -3 | -16 | -9 | -5 | -4 | 1
CC(=O)c1ccc(NC(=O)CSc2nc(=O)n(CCN3CCOCC3)c3c2CCC3)cc1 | 13 | -9 | 1 | 8 | 6 | 0
CCOc1ccc(CCNc2nc3ccccc3n3c(C)nnc23)cc1OCC | 4 | -2 | -1 | -6 | 3 | 0
Cc1sc2c(c1C)C(=O)/C(=C\Nc1ccccn1)S(=O)(=O)N2C | 10 | 4 | 0 | 4 | 1 | 1
CCOC(=O)C1CCCN(C(=O)C2COc3ccccc3O2)C1 (stereo not drawn) | -2 | 0 | 2 | -4 | 0 | 1
CC1(C(=O)NCc2ccccc2)CN(S(C)(=O)=O)CC(=O)N1Cc1cccc(F)c1 (stereo not drawn) | 6 | -1 | 2 | -6 | 24* | 6
NC(=O)Cn1nnc(-c2ccccc2NC(=O)c2cnccn2)n1 | 22 | 35* | -2 | -5 | 3 | 0
O=C(CN1C(=O)NC2(CCCC2)C1=O)Nc1cccc(Cl)c1 | 7 | 0 | -4 | -5 | 1 | 0
SMILES | M5 antag | CHRM5 PAM | CHRM5 agonist | M4 antag | CHRM4 PAM | CHRM4 agonist
CN1CCN(CCNC(=O)c2cc3c(=O)n(C)c4ccccc4c3n2C)CC1 | 8 | -4 | 0 | 0 | 0 | 0
CC1(C)N=C(N)N=C(N)N1c1ccc(CCCCc2ccccc2)cc1 | 41* | -20 | -4 | 9 | -9 | 0
CC(=O)c1cnc(N2CCCCC2)nc1C | -2 | 18* | -1 | 31* | 16 | 1
CC(C)Cc1ccc(C(C)C(=O)Nc2cccnc2)cc1 (stereo not drawn) | 15 | -15 | 32* | 13 | -19 | 27
O=C(C1CCCCC1)N1CCC2CC1c1cc(N3CCCCC3)ccc12 (stereo not drawn) | 11 | -7 | -2 | 37* | -13 | 3
Cc1cccc(NCC(=O)N/N=C\c2c[nH]c3ccccc23)c1 | 11 | -8 | -6 | 28* | -11 | 4
COc1cc(NC(=S)NC(=O)c2ccccc2F)ccc1NC(=O)c1ccco1 | -9 | -1 | -5 | -3 | -3 | 1
Cc1cccc(C)c1NC(=O)C(c1ccccc1OC(F)(F)F)N1CCN(C/C=C/c2ccccc2)CC1 (stereo not drawn) | 10 | -2 | -4 | 16 | -11 | 9
CN(Cc1nccn1C)C(=O)c1ccc(OC2CCN(CCc3ccccc3)CC2)cc1 | 28* | -11 | -9 | 20 | -13 | 0
Cc1cc2ncn(/N=C/c3ccc4c(c3)OCO4)c2cc1C | 5 | -1 | -2 | -13 | 4 | 2
COc1ccc(Cn2c(=O)[nH]c3cc(C(=O)NCCCN4CCCCC4)ccc3c2=O)cc1 | 0 | 2 | -4 | 7 | -3 | 0
CC1CCCCN1CC(=O)Nc1ccc(Oc2ccccc2)cc1 (stereo not drawn) | -3 | -14 | -13 | 57* | -15 | 2
CCCCOc1cccc(C2C(C(=O)c3cccs3)=C(O)C(=O)N2Cc2cccnc2)c1 (stereo not drawn) | 1 | -4 | -4 | -5 | -3 | 0
CCCCc1nc2sc3c(=O)n(N)cnc3c2c2c1CCCC2 | -6 | 6 | -3 | 2 | -6 | 1
Cc1c(CCOC(=O)c2ccccc2)sc[n+]1Cc1ccccc1 | 95* | -22 | -8 | 64* | -41 | -1
CC(C)(C)c1ccc(OCCOc2ccc(C(C)(C)C)cc2NC=O)c(NC=O)c1 | 28* | -21 | 1 | 31* | -15 | 19

High-throughput results deposited in PubChem by The Scripps Research Institute Molecular Screening Center.
